# Experimental data collected from several papers.
# Lines come from different studies, so protocols differ.
# PIK3CA E545A: Phosphatidylinositol 4,5-bisphosphate 3-kinase catalytic subunit alpha isoform (PIK3CA, Homo sapiens, UniProt P42336, E545A)
# PIK3CA: Phosphatidylinositol 4,5-bisphosphate 3-kinase catalytic subunit alpha isoform (PIK3CA, Homo sapiens, UniProt P42336)
# PIK3CA I800L: Phosphatidylinositol 4,5-bisphosphate 3-kinase catalytic subunit alpha isoform (PIK3CA, Homo sapiens, UniProt P42336, I800L)
# PIK3CA M1043I: Phosphatidylinositol 4,5-bisphosphate 3-kinase catalytic subunit alpha isoform (PIK3CA, Homo sapiens, UniProt P42336, M1043I)
# PIK3CA Q546K: Phosphatidylinositol 4,5-bisphosphate 3-kinase catalytic subunit alpha isoform (PIK3CA, Homo sapiens, UniProt P42336, Q546K)
# PIK3CA E545K: Phosphatidylinositol 4,5-bisphosphate 3-kinase catalytic subunit alpha isoform (PIK3CA, Homo sapiens, UniProt P42336, E545K)
# PIK3CA H1047Y: Phosphatidylinositol 4,5-bisphosphate 3-kinase catalytic subunit alpha isoform (PIK3CA, Homo sapiens, UniProt P42336, H1047Y)
# PIK3CA C420R: Phosphatidylinositol 4,5-bisphosphate 3-kinase catalytic subunit alpha isoform (PIK3CA, Homo sapiens, UniProt P42336, C420R)
SMILES,target,assay,conditions,remaining binding [%]
CN(C)c1ncc(F)c(-c2cnn3ncccc23)n1,PIK3CA E545A,binding,1 µM,59
O=C(NCCCN1CCOCC1)c1ccc(Nc2nccc(-c3cc4ccccc4s3)n2)cc1,PIK3CA,"binding, competition with immobilised ligand",1 µM,93
COc1cnc(Nc2cccc(S(N)(=O)=O)c2)nc1N1CCN(c2ccccc2)C(=O)C1,PIK3CA E545A,"binding, competition with immobilised ligand",1 µM,98
CCS(=O)(=O)c1cc2cc(C[C@](O)(CC(C)(C)c3ccc(F)cc3C(N)=O)C(F)(F)F)[nH]c2cn1,PIK3CA I800L,"cell-free assay, competition with immobilised ligand",1 µM,73
CCN1CCN(Cc2ccc(C(=O)Nc3ccc(C)c(Oc4ccc5c(c4)CC(=O)N5)c3)cc2C(F)(F)F)CC1,"Phosphatidylinositol 4,5-bisphosphate 3-kinase catalytic subunit alpha isoform (PIK3CA, Homo sapiens, UniProt P42336, H1047L)","binding, competition with immobilised ligand",1 µM,100
C=CC(=O)N1CCC(C(=O)NCC(=O)N2CCN(c3nc(-c4cnc(N)nc4C(F)F)nc(N4CCOCC4)n3)CC2)CC1,PIK3CA I800L,"binding, competition with immobilised ligand",1 µM,0
Cc1cnc(Nc2ccc(C(=O)N3CCC(N4CCCC4)CC3)cc2)nc1-c1cc2ccccc2s1,PIK3CA M1043I,"binding, competition with immobilised ligand",1 µM,74
F[C@@H]1CCN(c2nccc(-c3cnn4ncccc34)n2)C1,PIK3CA Q546K,binding,1 µM,55
O=C(Nc1c[nH]nc1C(=O)NC1CCNCC1)c1cc(F)cc(F)c1,PIK3CA M1043I,"binding, competition with immobilised ligand",1 µM,100
c1cnn2ncc(-c3ccnc(N4CCC45COC5)n3)c2c1,PIK3CA M1043I,binding,1 µM,67
CN(C)c1ncnc(-c2ccc3nc(Nc4cc(CN5CCN(C(=O)CC(F)(F)F)CC5)ccn4)[nH]c3c2)c1Cl,PIK3CA E545K,"cell-free assay, competition with immobilised ligand",1 µM,76
CN1CCN(c2ccc(Nc3nccc(-c4ccccc4)n3)cc2C(F)(F)F)CC1,PIK3CA E545A,binding,10 µM,100
CN(CCCC(F)(F)F)c1nccc(-c2cnn3ncccc23)n1,PIK3CA H1047Y,binding,1 µM,100
C[C@H](c1cccc(C#N)c1)n1cc(Cl)cc(C(N)=O)c1=N,PIK3CA Q546K,"cell-free assay, competition with immobilised ligand",1 µM,100
N#Cc1ccccc1CSc1nnc2c(n1)[nH]c1ccccc12,PIK3CA,"binding, competition with immobilised ligand",10 µM,100
CN(C)c1nccc(-c2cnn3ncccc23)n1,PIK3CA,binding,1 µM,97
CCOCCn1cc(C(=O)Nc2ccc(-n3nc(-c4cccnc4)cc3C(F)(F)F)cn2)ccc1=O,PIK3CA E545K,"cell-free assay, competition with immobilised ligand",1 µM,96
O=C(c1ccc(Nc2nccc(-c3cc4ccccc4s3)n2)cc1)N1CCC(N2CCCC2)CC1,PIK3CA,"binding, competition with immobilised ligand",1 µM,100
Cc1cc(NC(=O)c2cccc(S(F)(F)(F)(F)F)c2)cc(-n2ccn3nc(-c4cccnc4)cc23)c1,PIK3CA C420R,"cell-free assay, competition with immobilised ligand",1 µM,97.1
N[C@H]1CCN(c2nccc(-c3cnn4ncccc34)n2)C1,PIK3CA Q546K,binding,1 µM,91
CCCOc1ccc([C@H]2[C@H](C(=O)O)[C@@H](c3ccc4c(c3)OCO4)CN2CC(=O)Nc2c(CC)cccc2CC)cc1,PIK3CA I800L,"cell-free assay, competition with immobilised ligand",1 µM,81
C[C@@H]1CCN(c2nccc(-c3cnn4ncccc34)n2)C1,PIK3CA,binding,1 µM,100
Cc1cc(C)c(-n2ccn3nc(-c4cccnc4)cc23)cc1NC(=O)c1cc(C#N)cc(S(F)(F)(F)(F)F)c1,PIK3CA H1047Y,"cell-free assay, competition with immobilised ligand",0.1 µM,76.2
COc1ncc2cc3ccccc3nc2c1C#N,PIK3CA C420R,"cell-free assay, competition with immobilised ligand",5 µM,78
